Active and inactive are the calls of the source. No cut-off for these calls is given here. Positions of bridges follow the written chain, without caps; N, C: chain ends. Non-standard residues stand in square brackets, D forms with d. Residues, ends and D or L forms follow the SMILES beside them. ξ: configuration not given here. S5 = C=CCCC[C@](C)(N)C(=O)O; Orn = NCCC[C@H](N)C(=O)O; ξK = NCCCCC(N)C(=O)O

As usually defined, the Kd is the equilibrium constant for the complex coming apart. A low value points to higher affinity. A word on the EC50: it is the concentration needed to bring the measured effect to its halfway point.

Data set [1] addresses T1, Proprotein convertase subtilisin/kexin type 9 (Homo sapiens, UniProt Q8NBP7). Description: Binding affinity to human PCSK9 by surface plasmon resonance. In short, it runs like this:
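Recombinant human His-tagged PCSK9 (Gln31–Gln692, HEK293-expressed) at 14 µg/mL amine-coupled onto Ni-NTA chip, ~1000–4000 RU. Buffer 25 mM Tris-HCl, 5 mM CaCl2, 100 mM NaCl, 0.01% P20, pH 7.5, 5% DMSO in running buffer. 25°C. Double-referenced sensorgrams; KD from steady-state equilibrium responses fit to a 4-parameter model, or kinetics fit 1:1.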

A short description of data set [2]: Effect on mast cell degranulation in human LAD2 cells assessed as CCL3 release measured after 2 hrs by Luminex bead based assay. Type of data set: functional. Particulars: for EC50: Homo sapiens, LAD2, 2 h; for Emax: time 2 hrs. In short, it runs like this:
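LAD2 human mast cells in StemPro 34 medium, 0.2×10^6 cells/well. Supernatant CCL3 quantified by Luminex magnetic bead kit.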

In another data set the test system is HepG2. The experiment in a line: Cytotoxicity against human HepG2 cells assessed as reduction in cell viability at 0.4 to 10 uM for 48 hrs by SRB assay. It is filed as toxicity, cell-based. Particulars: hepg2, 48 h, dose 0.4-10 µM. The procedure, abridged: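 HepG2 cells seeded 2000/well 24 h before treatment. Compounds at 0.4, 1.1, 3.3 and 10 µM in DMEM, 48 h at 37°C. SRB staining 30 min at 37°C, dye dissolved in 10 mM Tris base, absorbance at 560 nm. Triplicate wells averaged and normalized to untreated cells.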
Background: In SRB staining, fixed cells bind dye roughly in proportion to their protein.

Data set [3] can be described thus: Reversal of LDL uptake in human HepG2 cells for 2 hrs preincubation with PCSK9 followed by LDL addition and measured after 4 hrs by fluorimetry method relative to control. It is filed as functional, cell-based. The procedure, abridged:
(§1)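 HepG2 cells seeded 40000/well, serum-starved 24 h in DMEM with 5% LPDS. Human His-PCSK9 (20–50 nM) preincubated 30–60 min at room temperature ± compounds (10 µM to 0.0001 µM, 0.1% DMSO). Cells then exposed 2 h at 37°C. LDL-BODIPY added to 10 µg/mL final for 4 h. Fluorescence read at ex 480/em 520 nm. Expressed as % maximal LDL-BODIPY incorporation; EC50 by non-linear fit.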

Data set [4] can be described thus: Reversal of LDL uptake in human HepG2 cells at 10 uM for 2 hrs preincubation with PCSK9 followed by LDL addition and measured after 4 hrs by fluorimetry method relative to control. Type of data set: functional. The settings on record: time 6 hrs. In short, it runs like this: as §1
Data set [5] has as its target T1, Proprotein convertase subtilisin/kexin type 9. The experiment in a line: Binding affinity to human PCSK9.

T1 sequence (Q8NBP7 31-152 limits assumed): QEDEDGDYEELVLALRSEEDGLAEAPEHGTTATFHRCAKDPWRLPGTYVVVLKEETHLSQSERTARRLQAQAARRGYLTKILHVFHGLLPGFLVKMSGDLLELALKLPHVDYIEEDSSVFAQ
T1 sequence (Q8NBP7 153-692 limits assumed): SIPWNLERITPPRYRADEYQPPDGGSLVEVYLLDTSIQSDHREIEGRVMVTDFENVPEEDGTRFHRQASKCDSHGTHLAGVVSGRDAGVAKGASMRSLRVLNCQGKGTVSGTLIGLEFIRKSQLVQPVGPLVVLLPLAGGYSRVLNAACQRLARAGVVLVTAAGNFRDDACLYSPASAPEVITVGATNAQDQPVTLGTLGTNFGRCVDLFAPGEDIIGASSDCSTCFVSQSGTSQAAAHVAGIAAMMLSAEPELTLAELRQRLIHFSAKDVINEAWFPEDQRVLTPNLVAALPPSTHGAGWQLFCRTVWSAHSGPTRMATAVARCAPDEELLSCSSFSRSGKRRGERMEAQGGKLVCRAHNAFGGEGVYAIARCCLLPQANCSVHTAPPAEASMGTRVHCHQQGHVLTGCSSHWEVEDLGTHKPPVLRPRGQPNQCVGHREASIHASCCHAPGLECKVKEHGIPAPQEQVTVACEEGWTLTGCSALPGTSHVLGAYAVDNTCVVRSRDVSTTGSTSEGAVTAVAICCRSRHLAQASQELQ

Consider `CC(=O)N[C@H](C(=O)N[C@H](C(=O)N[C@@H](Cc1ccccc1)C(=O)N[C@H](C(=O)N[C@@H](CO)C(=O)N[C@@H](Cc1c[nH]c2ccccc12)C(=O)N[C@@H](CCC(=O)O)C(=O)N[C@@H](CCC(=O)O)C(=O)N[C@@H](Cc1ccc(O)cc1)C(=O)N[C@@H](CC(C)C)C(=O)N[C@@H](CC(=O)O)C(=O)N[C@@H](Cc1c[nH]c2ccccc12)C(=O)N[C@H](C(N)=O)C(C)C)[C@@H](C)O)C(C)C)[C@@H](C)O`, for which binding in data set [1] was put at a Kd of 9700 nM. Further, the EC50 in data set [2] was greater than 5000 nM; in data set [3] it was 6000 nM. The Emax in data set [2] amounted to 116.7 pg/mL. Further, the Activity entry in the data set on HepG2 was “Non-Toxic”; in data set [4] it was 56.5%.

Consider `CC(=O)N[C@@H](Cc1cnc[nH]1)C(=O)N[C@H](C(=O)N[C@@H](Cc1ccccc1)C(=O)N[C@@H](CCCCN)C(=O)N[C@@H](CO)C(=O)N[C@@H](Cc1c[nH]c2ccccc12)C(=O)N[C@H]1CCCCNC(=O)C[C@@H](C(=O)N[C@@H](Cc2c[nH]c3ccccc23)C(=O)N[C@H](C(=O)N[C@@H](CCCCN)C(=O)N[C@@H](CCCCN)C(=O)N[C@@H](CCCCN)C(=O)N[C@@H](CCCCN)C(=O)N[C@@H](CCCCN)C(=O)N[C@@H](CCCCN)C(N)=O)C(C)C)NC(=O)[C@H](CC(C)C)NC(=O)[C@H](Cc2ccc(O)cc2)NC(=O)[C@H](CCC(=O)O)NC1=O)C(C)C` (Ac-HVFKSWKEYLDWVKKKKKK-NH2; lactam 7-11), for which the Kd in data set [1] was found to be 6 nM. Further, the EC50 in data set [2] is 2200 nM; in data set [3], 175 nM. Further, the Emax in data set [2] was found to be 1483.2 pg/mL. In the data set with HepG2, the Activity entry is “Non-Toxic”.

Turning to `CC(=O)N[C@@H](Cc1cnc[nH]1)C(=O)N[C@H](C(=O)N[C@@H](Cc1ccccc1)C(=O)N[C@@H](CC(N)=O)C(=O)N[C@@H](CO)C(=O)N[C@@H](Cc1c[nH]c2ccccc12)C(=O)N[C@H]1CCCCNC(=O)C[C@@H](C(=O)N[C@@H](Cc2c[nH]c3ccccc23)C(=O)N[C@H](C(=O)NC(CCCCN)C(=O)NC(CCCCN)C(=O)NC(CCCCN)C(N)=O)C(C)C)NC(=O)[C@H](CC(C)C)NC(=O)[C@H](Cc2ccc(O)cc2)NC(=O)[C@H](CCC(=O)O)NC1=O)C(C)C` (some centres not stated) (Ac-HVFNSWKEYLDWV[ξK][ξK][ξK]-NH2; lactam 7-11), in data set [1], the Kd was 757 nM. Moreover, the Activity entry with HepG2 is “Non-Toxic”.

With `CC(=O)N[C@@H](Cc1cnc[nH]1)C(=O)N[C@H](C(=O)N[C@@H](Cc1ccccc1)C(=O)N[C@@H](CCCNC(=N)N)C(=O)N[C@@H](CO)C(=O)N[C@@H](Cc1c[nH]c2ccccc12)C(=O)N[C@@]1(C)CCC/C=C\CCC[C@@](C)(C(=O)N[C@@H](Cc2c[nH]c3ccccc23)C(=O)N[C@H](C(=O)N[C@@H](CCCCN)C(=O)N[C@@H](CCCCN)C(=O)N[C@@H](CCCCN)C(=O)N[C@@H](CCCCN)C(=O)N[C@@H](CCCCN)C(=O)N[C@@H](CCCCN)C(N)=O)C(C)C)NC(=O)[C@H](CC(C)C)NC(=O)[C@H](Cc2ccc(O)cc2)NC(=O)[C@H](CCC(=O)O)NC1=O)C(C)C` (Ac-HVFRSW[S5]EYL[S5]WVKKKKKK-NH2; staple (Z) 7-11), the Kd in data set [1] is 7 nM. The Activity entry with HepG2 is reported as “Non-Toxic”.

On to `CC(=O)N[C@@H](Cc1cnc[nH]1)C(=O)N[C@H](C(=O)N[C@@H](Cc1ccccc1)C(=O)N[C@@H](CCCN)C(=O)N[C@@H](CO)C(=O)N[C@@H](Cc1c[nH]c2ccccc12)C(=O)N[C@@H](CCC(=O)O)C(=O)N[C@@H](CCC(=O)O)C(=O)N[C@@H](Cc1ccc(O)cc1)C(=O)N[C@@H](CC(C)C)C(=O)N[C@@H](CC(=O)O)C(=O)N[C@@H](Cc1c[nH]c2ccccc12)C(=O)N[C@H](C(N)=O)C(C)C)C(C)C` (Ac-HVF[Orn]SWEEYLDWV-NH2), for which binding in data set [1] was put at a Kd of 1100 nM. For the same compound, the Activity result with HepG2 is given as “Non-Toxic”.

Regarding `CC(=O)N[C@H](C(=O)N[C@H](C(=O)N[C@@H](Cc1ccccc1)C(=O)N[C@H](C(=O)N[C@@H](CO)C(=O)N[C@@H](Cc1c[nH]c2ccccc12)C(=O)N[C@H]1CCCCNC(=O)C[C@@H](C(=O)N[C@@H](Cc2c[nH]c3ccccc23)C(=O)N[C@H](C(N)=O)C(C)C)NC(=O)[C@H](CC(C)C)NC(=O)[C@H](Cc2ccc(O)cc2)NC(=O)[C@H](CCC(=O)O)NC1=O)[C@@H](C)O)C(C)C)[C@@H](C)O` (Ac-TVFTSWKEYLDWV-NH2; lactam 7-11), in data set [1], binding was put at a Kd of 3900 nM. For the same compound, in data set [2], the EC50 was greater than 5000 nM and the Emax was found to be 716.6 pg/mL. Also, the Activity result in the data set on HepG2 is listed as “Non-Toxic”. Also, the Activity in data set [4] was 52%.

As for `CC(=O)N[C@H](C(=O)N[C@H](C(=O)N[C@@H](Cc1ccccc1)C(=O)N[C@H](C(=O)N[C@@H](CO)C(=O)N[C@@H](Cc1c[nH]c2ccccc12)C(=O)N[C@H]1CCCCNC(=O)C[C@@H](C(=O)N[C@@H](Cc2c[nH]c3ccccc23)C(=O)N[C@H](C(=O)N[C@@H](CCCCN)C(=O)N[C@@H](CCCCN)C(=O)N[C@@H](CCCCN)C(N)=O)C(C)C)NC(=O)[C@H](CC(C)C)NC(=O)[C@H](Cc2ccc(O)cc2)NC(=O)[C@H](CCC(=O)O)NC1=O)[C@@H](C)O)C(C)C)[C@@H](C)O` (Ac-TVFTSWKEYLDWVKKK-NH2; lactam 7-11), the Kd in data set [1] is 1000 nM. Further, in the data set with HepG2, the Activity entry is listed as “Non-Toxic”.

Take `CC(=O)N[C@H](C(=O)N[C@H](C(=O)N[C@@H](Cc1ccccc1)C(=O)N[C@H](C(=O)N[C@@H](CO)C(=O)N[C@@H](Cc1c[nH]c2ccccc12)C(=O)N[C@H]1CCCCNC(=O)C[C@@H](C(=O)N[C@@H](Cc2c[nH]c3ccccc23)C(=O)N[C@H](C(=O)N[C@@H](CCCCN)C(=O)N[C@@H](CCCCN)C(=O)N[C@@H](CCCCN)C(=O)N[C@@H](CCCCN)C(=O)N[C@@H](CCCCN)C(=O)N[C@@H](CCCCN)C(N)=O)C(C)C)NC(=O)[C@H](CC(C)C)NC(=O)[C@H](Cc2ccc(O)cc2)NC(=O)[C@H](CCC(=O)O)NC1=O)[C@@H](C)O)C(C)C)[C@@H](C)O` (Ac-TVFTSWKEYLDWVKKKKKK-NH2; lactam 7-11): in data set [1], the Kd amounted to 25 nM. In addition, the Activity result in the data set with HepG2 was “Non-Toxic”.

Turning to `CC(=O)N[C@H](C(=O)N[C@H](C(=O)N[C@@H](Cc1ccccc1)C(=O)N[C@H](C(=O)N[C@@H](CO)C(=O)N[C@@H](Cc1c[nH]c2ccccc12)C(=O)N[C@@]1(C)CCC/C=C\CCC[C@@](C)(C(=O)N[C@@H](Cc2c[nH]c3ccccc23)C(=O)N[C@H](C(N)=O)C(C)C)NC(=O)[C@H](CC(C)C)NC(=O)[C@H](Cc2ccc(O)cc2)NC(=O)[C@H](CCC(=O)O)NC1=O)[C@@H](C)O)C(C)C)[C@@H](C)O` (Ac-TVFTSW[S5]EYL[S5]WV-NH2; staple (Z) 7-11), the affinity in data set [1], expressed as Kd, was 6500 nM. Moreover, the values for the Activity entry (with HepG2; in data set [4]) were “Non-Toxic” and 42.7%, respectively.

Take Ac-HVCNSWEEYLDWV-NH2: in data set [1], the result was inactive. The Activity entry with HepG2 is on record as “Non-Toxic”.

Ac-HVFKSWEEYLDWV-NH2: the Kd in data set [1] was 1200 nM. Also, the Activity entry in the data set with HepG2 is “Non-Toxic”.

Ac-HVFNSWEEYLDWV-NH2: the affinity in data set [1], expressed as Kd, was 3900 nM. For the same compound, the values for the Activity result (with HepG2; in data set [4]) were “Non-Toxic” and 62.4%, respectively.

As to Ac-HVFRSWEEYLDWV-NH2, the Kd in data set [1] came out at 865 nM. In addition, in the data set on HepG2, the Activity result is given as “Non-Toxic”.

Compound Ac-TVFTSWAEYLDWV-NH2 displayed a Kd in data set [1] of 7000 nM. In addition, in the data set on HepG2, the Activity entry is reported as “Non-Toxic”.

Consider Ac-TVFTSWEEYLDWVKKK-NH2, for which the Kd in data set [1] and in data set [5] was 1600 nM throughout. For the same compound, the Activity result in the data set on HepG2 is reported as “Non-Toxic”; in data set [4], 72.3%.

As to Ac-TVFTSWEEYLDWVKKKKKK-NH2, the Kd in data set [1] and in data set [5] was 424 nM throughout. In addition, the Activity result with HepG2 is recorded as “Non-Toxic”.
